The list is not random: actives were taken first. Their share in the collection is about 0.59%.
OXTR ag: activates the human oxytocin receptor. activation, % at 3 µM. P30559. hit rate 0.32% among 320,000. CHO-OTR cells, Fluo-8 calcium fluorescence; normalized: DMSO 0%, oxytocin 100%;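 active means activation above the mean of all tested compounds plus 3 SD, cutoff set per screening run, cut at about 20% in these data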;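 further: peak over basal fluorescence ratio from a 100 s FLIPR kinetic read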
zfTRPN1 agonist: agonists of zebrafish TRPN1 channel | AID 1424 | hit rate 0.18% among 220,000 | activation, % at 3 µM | HEK293 zebrafish TRPN1-YFP, Fluo-8 calcium fluorescence; 100% = response to 87 µM carbachol;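 active means activation above its plate's cutoff, the mean activation of test wells on that plate plus 3 SD, cut at about 19% in these data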;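 further: 0% = DMSO alone and 100% = 87 µM carbachol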
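Material: zebrafish TRPN1-YFP in HEK293 cells. Doses: one dose of 3 µM, 0.3% DMSO. Incubation: dye 1 h 37 °C plus 30 min RT. Measured by: intracellular calcium fluorescence with Fluo-8.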
TRPML3 ag: activates the human TRPML3 channel. activation, % at 3 µM. Q8TDD5. hit rate 0.29% among 220,000. HEK293 TRPML3-YFP, Fluo-8 calcium fluorescence; 100% = the carbachol control signal;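 active means activation above its plate's cutoff, the mean activation of the plate's test wells plus 3 SD, cut at about 12% in these data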;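 further: 0% = DMSO only wells and 100% = carbachol wells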
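Test system – HEK293 line with stable expression of human TRPML3-YFP channel · Control set – carbachol 87 µM final as high control (100%), DMSO as low control (0%) · Signal – Fluo-8 calcium dye fluorescence, ex 470-495, em 515-575 nm · Incubation – 1-h 37 °C dye load, 5-s basal, 120-s post-compound reads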
V1aR counter: activates human V1a receptor in oxytocin agonist counter-screen. P37288. CHO-V1R cells, Fluo-8 calcium fluorescence, agonist mode; 0% DMSO, 100% 3 nM vasopressin. activation, % at 3 µM. hit rate 0.25% among 320,000;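 active means activation above the mean activation of all tested compounds plus 3 SD, per screening run, cut at about 20% in these data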;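 further: signal is peak over basal fluorescence ratio across a 100 second FLIPR read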
Target sequence (P37288 whole entry, looked up): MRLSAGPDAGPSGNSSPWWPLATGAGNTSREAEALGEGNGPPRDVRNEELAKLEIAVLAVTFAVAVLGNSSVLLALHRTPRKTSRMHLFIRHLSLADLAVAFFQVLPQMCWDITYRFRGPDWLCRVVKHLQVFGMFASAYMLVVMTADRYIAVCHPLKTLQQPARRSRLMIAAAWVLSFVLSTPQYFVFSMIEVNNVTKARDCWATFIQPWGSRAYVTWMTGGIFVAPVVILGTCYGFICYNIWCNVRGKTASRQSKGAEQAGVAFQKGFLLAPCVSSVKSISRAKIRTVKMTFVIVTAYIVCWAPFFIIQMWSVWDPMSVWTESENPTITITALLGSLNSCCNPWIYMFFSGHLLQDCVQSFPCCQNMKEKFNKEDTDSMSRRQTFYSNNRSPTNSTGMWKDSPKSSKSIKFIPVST
OXTR potentiator: human OXTR potentiation; activation, % at 3 µM; hit rate 0.061% among 320,000; P30559; CHO-OTR cells, Fluo-8 calcium fluorescence, potentiator mode; 0% = oxytocin EC15, 100% = EC100; AID 2445;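 active means activation above that plate's cutoff, the mean activation of tested compounds plus 3 SD, cut at about 6.6% in these data, passing the limit was not always enough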;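 further: 100% uses oxytocin at 75 nM as the full agonist control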
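Dosing: Single dose, 3.0 µM nominal final compound concentration | Material: Human OTR in CHO cells | Technique: Kinetic Fluo-8 calcium fluorescence | Benchmarks: EC15 oxytocin alone as 0%, 75 nM oxytocin as 100% | Probe or stimulus: Oxytocin at about EC15, sub-maximal agonist stimulus | Incubation: Compound 6 min at room temperature before oxytocin, 100 s read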
OXTR pot cf: human OXTR potentiation, confirmation. AID 434985. 180 tested, under 10 active. CHO-OTR cells, Fluo-8 calcium fluorescence; scaled from low-dose to maximal oxytocin. shares compounds with OXTR potentiator. activation, % at 3 µM;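 active means mean percent activation over triplicates above a cutoff set from solvent-only control plates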;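 further: compounds tested in the presence of an EC15 dose of oxytocin; 0% = EC15 oxytocin with DMSO and 100% = EC100 oxytocin with DMSO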
* marks the source's active call; other numbers are inactive results; . = no result given.

SMILES	OXTR ag	zfTRPN1 agonist	TRPML3 ag	V1aR counter	OXTR potentiator	OXTR pot cf
COc1cc(N)c(Cl)cc1C(=O)OCC(=O)NCc1cccs1	1	.	.	1	1	.
CN(C)c1ccc(CNC(=O)C2CCN(S(=O)(=O)c3ccc4c(c3)CCC(=O)N4)CC2)cc1	0	0	0	0	11*	-4
Cc1cc(C)cc(NC(=O)CSc2nnc(CNC(=O)c3ccco3)n2C)c1	-1	.	.	1	1	.
O=C(NC12CC3CC(CC(C3)C1)C2)c1c(Cl)cccc1Cl	-1	.	.	1	-1	.
O=C(COc1ncnc2ccc(Br)cc12)NC1CCCC1	1	.	.	0	13*	-6
CCN(CC)S(=O)(=O)c1cc(NC(=O)Cn2ncc(Cl)c(Cl)c2=O)ccc1C	0	0	0	-1	-2	.
CCNc1ccccc(-c2ccc3ccccc3n2)c1=O	0	1	1	2	3	.
O=C(NC(=S)Nc1ccccc1N1CCOCC1)c1ccc(Br)cc1	-1	.	.	1	14*	3
O=C1CCC(C(=O)N2CCN(c3cnccn3)CC2)CN1CCc1cccc(F)c1 (stereo not drawn)	0	.	.	3	-7	.
CCOc1ccccc1NC(=O)c1cccc(NC(=O)CC(c2ccccc2)c2ccccc2)c1	3	2	1	2	26*	9.7*
CC1CCN(S(=O)(=O)c2cnc[nH]2)CC1	0	.	.	1	8.5*	-9
CCc1ccc(S(=O)(=O)Nc2ccc(O)c3c(=O)cc(-c4ccccc4Cl)oc23)cc1	-2	.	.	-2	-12	.
C[C@H]1COC(=O)[C@@H](Cc2ccc(F)cc2)C/C=C\C[C@@H](CC(=O)NCCO)C(=O)N1	2	.	.	1	14*	-3
CCN1CCCC1CNCc1cc(OC)c(OC)c(OC)c1 (stereo not drawn)	3	2	0	2	13*	-5
Cc1ccc(-n2ncc3c(N4CCC(C(N)=O)CC4)ncnc32)c(C)c1	0	-1	0	-1	13*	-2
CCC1(CC)NC(=O)N(CC(=O)N2CCc3ccccc32)C1=O	1	.	.	-1	4	.
Oc1ccc(C[C@H]2CNCCN2CCC23CC4CC(CC(C4)C2)C3)cc1	7	.	.	3	-1	.
O=C(c1ccco1)N1CCN(c2nc(-c3ccc(F)cc3)cs2)CC1	0	-1	-1	1	-19	.
CC1(C(=O)NC(=S)NNC(=O)c2ccncc2)CCCCC1	10	7	8	19	-16	.
CCOC(=O)N1CCN(C(=O)COc2ccc(Cl)c(C)c2)CC1	0	0	1	1	-18	.
O=C(CCc1ccccc1)N1CCN(S(=O)(=O)c2cccs2)CC1	3	.	.	1	13*	-4
COCCCN1CC(=O)N2C(c3ccccc3)c3[nH]c4ccccc4c3C[C@H]2C1=O (stereo partly drawn)	0	.	.	1	8.7*	-5
Cc1sc(NC(=O)CS(=O)(=O)c2ccccc2)c(C(N)=O)c1C	-1	.	.	0	8.1*	-8
Cc1ccc(S(=O)(=O)NCC(=O)N2CCN(c3ccc(F)cc3)CC2)cc1	0	.	.	1	-2	.
Cc1ccc(C2C(C#N)=C(N)SC(N)=C2C#N)cc1	.	3	1	.	.	.
SMILES	OXTR ag	zfTRPN1 agonist	TRPML3 ag	V1aR counter	OXTR potentiator	OXTR pot cf
COc1ccc2nc(NC(=O)CSc3nnc(C)s3)sc2c1	1	1	0	0	10*	-4
C[C@H](CO)N1C[C@H](C)[C@@H](CN(C)C(=O)Nc2ccc(C(F)(F)F)cc2)Oc2c(cccc2N(C)C)C1=O	0	.	.	0	12*	0
CN(Cc1nc2ccccc2c(=O)[nH]1)C(=O)c1ccc(S(=O)(=O)N2CCCC2)cc1	3	.	.	0	13*	-3
N#C/C(=C\c1coc2ccccc2c1=O)C(N)=S	0	0	1	0	-7	.
CCN1C(=O)N(CC)c2cccc3cccc1c23	-2	.	.	-1	11*	-4
Cc1ccccc1-c1nnc(SCC(=O)Nc2c(C)n(C)n(-c3ccccc3)c2=O)o1	1	-1	1	0	11*	0
O=c1cc(-c2c(F)c(F)c(F)c(F)c2F)oc2c(F)c(F)c(F)c(F)c12	-2	0	1	-1	19*	11*
COc1ccc(CNC(=O)[C@H](C)NC(=O)C2CC(=O)N(c3ccc4c(c3)OCO4)C2)cc1 (stereo partly drawn)	0	.	.	0	14*	-1
Cc1ccc(SCc2cc(=O)n3[nH]cnc3n2)cc1	1	2	0	-1	9.8*	-4
Cc1ccc(S(=O)(=O)C2(C(=O)NC3CCCCC3C)CC2)cc1 (stereo not drawn)	-1	-3	0	-2	17*	-8
COc1ccc(C(=O)N/N=C/c2sc3ccccc3c2O)cc1	10	4	1	7	-9	.
CCOC(=O)N1CCN(C(=O)COc2ccc(Cl)cc2)CC1	2	0	0	1	12*	-6
COc1ccc(CCNC(=O)Cn2nnc(C(=O)Nc3cccc(C)c3C)c2N)cc1OC	8	.	.	0	-9	.
Cc1ccccc1-c1nc(CN(C)C(C)c2ccon2)c(C)o1 (stereo not drawn)	-1	-1	0	-1	13*	-1
S=c1[nH]nc(-c2ccncc2)n1/N=C/c1cn(-c2ccccc2)nc1-c1ccccc1	0	2	0	1	20*	7.5*
COc1ccccc1N1CCN(C(=O)CSc2nnc(C)n2C2CC2)CC1	0	.	.	0	-4	.
COc1ccc(CN(C)C(=O)c2ccc(NS(=O)(=O)c3ccc(F)cc3)cc2)c(OC)c1	0	.	.	4	-11	.
CCN(CC)c1ccc2cc(-c3nnc(-c4ccc(Br)cc4)o3)c(=O)oc2c1	.	6	4	.	.	.
CC(=O)N1CCN(c2ccc(NS(=O)(=O)c3ccc(C)cc3)cc2)CC1	1	.	.	2	-5	.
CCOc1ccc(N=C2NC(=O)S/C2=C\c2ccc(Cl)cc2)cc1	-1	2	1	1	-12	.
Cc1ccc2[nH]c(C(=O)N/N=C/c3ccccc3C(=O)O)c(-c3ccccc3)c2c1	0	.	.	1	-7	.
O=C(NCCCN1CCCCCC1)C1CC(=O)N(CCc2ccccc2)C1 (stereo not drawn)	-1	-1	0	0	-5	.
CCOc1ccc(C(=O)Nc2nnc(SCC(=O)NCC3CCCO3)s2)cc1OCC (stereo not drawn)	1	.	.	1	11*	0

Bioassay records as filed in PubChem BioAssay.
